Assay outcomes deposited in PubChem BioAssay by several laboratories.
Mdm2 MdmX PPI – disrupts the human Mdm2-MdmX interaction | O15151+Q00987 | SaOS-2 split-luciferase Mdm2/MdmX complementation, luminescence | inhibition, % at 8 µM | hit rate 3% among 330,000;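 active = inhibition of at least 50% at 8 µM in the primary screen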
XBP1 UPR activ – adaptive UPR (XBP1) activation; CHO-XBP1 luciferase reporter, IRE1-XBP1 UPR activation, luminescence; percent of tunicamycin response, DMSO as zero; activation, % at 20 µM; hit rate 0.33% among 330,000; AID 463104;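 active = versus positive control, 20 µM dose yields 30% or more activation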
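Signal: luciferase luminescence; Assay system: CHO-XBP1 luciferase reporter cells; Amount: one thousand reporter cells per well; Dosing: 20 µM single concentration, DMSO 1%; Benchmarks: high control tunicamycin 10 µg/mL final, low control DMSO vehicle only; Schedule: 6 h compound exposure at 37 °C, 5% CO2; Evaluation: percent activation relative to tunicamycin reference.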
T cruzi repl – T. cruzi replication inhibition | T. cruzi beta-gal in NIH3T3, luminescence, 90 h | inhibition, % (test concentration not listed) | hit rate 1.4% among 300,000 | AID 1885;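 active = mean inhibition across valid replicates above about 55%, limit read from the data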;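 note: signal also drops with host cell toxicity which is not excluded here; higher percent means less beta-gal luminescence so fewer parasites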
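Material: NIH/3T3 host cells with β-galactosidase reporter T. cruzi; Input: 5,000 host fibroblasts per well; Medium: DMEM, 2% fetal bovine serum; Compound: 50 nL DMSO compound solution per well; Schedule: 3 h host attachment, then at least 90 h co-culture; Detection: luminescent β-galactosidase signal after 60 min lysis.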
Beta apoptosis – blocks beta cell apoptosis; INS-1E cytokine-induced death, ATP luminescence, 48 h; percent of positive-control rescue, neutral wells zero; protection from apoptosis, % (no concentration beside the values); hit rate 0.8% among 300,000;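 active = Every replicate reaches about 75%, or at least half do and their mean reaches it too, limit read from the data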;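 note: higher means more ATP so stronger rescue from cytokine killing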
CSC inhib – cancer stem cell inhibition; cancer stem cell-like cells viability, luminescence; inhibition, % at 7.5 µM; hit rate 1.1% among 300,000; in the data active = inhibition above about 75%; tested in HMLE shEcad cells
UPR CHOP act – activators of apoptotic arm of unfolded protein response (CHOP) | CHO-CHOP luciferase reporter, UPR activation, luminescence; percent of tunicamycin response over DMSO baseline | activation, % at 10 µM | hit rate 0.34% among 330,000;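 active = at 10 µM dose, activation of 40% or more, normalized to positive control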
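Material: CHO-CHOP cells, stable luciferase reporter of PERK-eIF2a-CHOP signalling; quantity: 500 reporter cells seeded per well; buffer or medium: F12 medium containing 10% fetal bovine serum; compound: one dose, 10 µM in 0.5% DMSO; incubation: 6 h compound treatment, 37 °C; measured by: Steady-Glo luciferase luminescence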
Mdm2-MdmX conf – human Mdm2/MdmX binding inhibition, confirmed | shares compounds with Mdm2 MdmX PPI | luminescent assay | inhibition, % at 8 µM | hit rate 55% among 10,000 | AID 489028; in the data active = inhibition above about 40%
Full FLuc ctr – inhibits full-length luciferase, flagging false Mdm2/MdmX hits; SaOS-2 full-length luciferase counterscreen, luminescence; inhibition, % at 8 µM; hit rate 77% among 6,200; shares compounds with Mdm2 MdmX PPI;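 active = mean inhibition at 8 µM reaching about 37%, which flags the compound as non-specific, limit read from the data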;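 note: p53-null SaOS-2 cells with luciferase driven by a doxycycline-inducible promoter; compound on cells about two nights before reading with doxycycline added after day one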
A number is an active result; - = inactive; . = not tested or not shown. Only some compounds are listed: those with a hit (about 5% of all), similar ones and a draw of the others.

SMILES	Mdm2 MdmX PPI	XBP1 UPR activ	T cruzi repl	Beta apoptosis	CSC inhib	UPR CHOP act	Mdm2-MdmX conf	Full FLuc ctr
CP(=O)(Nc1ccccc1)C(Cl)(Cl)Cl (centres undefined)	-	-	-	-	-	-	.	.
CCOc1cc2c(cc1OCC)-n1cccc1C(c1cc(OC)ccc1F)NC2 (centres undefined)	-	-	-	-	-	-	.	.
COc1ccc2c3c1OC1C(=O)CC[C@@]4(O)[C@@H](C2)N(CC2CC2)CC[C@]314 (some centres undefined)	-	-	.	.	.	-	.	.
c1ccc(P(c2ccccn2)c2ccccn2)cc1	-	-	-	-	-	-	.	.
C[CH2][Hg][S]c1ccccc1C(=O)O	100	-	.	114	104	-	100	52
CCCCn1c(N)c(C(=O)NCc2cccs2)c2nc3ccccc3nc21	-	-	54.9	-	-	-	.	.
Cn1c(O)c(C=NC2CCN(Cc3ccccc3)CC2)c(=O)[nH]c1=O	-	-	-	.	-	-	.	.
CCn1c(O)c(/C=N/N2CCOCC2)c(=O)n(CC)c1=S	-	-	-	-	-	-	.	.
CN1CCCN(c2ccc([N+](=O)[O-])nc2)CC1	-	-	-	-	-	-	.	.
CC(=O)OC[C@]12CCC(C)=C[C@H]1O[C@@H]1[C@H](O)[C@@H](OC(C)=O)[C@@]2(C)[C@]12CO2	100.3	-	.	.	-	-	100.3	-
Nc1c(C(=O)NCc2ccco2)c2nc3ccccc3nc2n1CCN1CCOCC1	-	-	-	-	-	-	.	.
CCn1c(O)c(C=Nc2ccc(N3CCOCC3)cc2)c(=O)n(CC)c1=S	-	-	-	-	-	-	.	.
CC(=O)OC(C)(C)/C=C/C(=O)C(C)(O)C1[C@H](O)C[C@@]2(C)C3CC=C4C(CC[C@@H](O)C4(C)C)[C@]3(CO)C(=O)C[C@]12C (some centres undefined)	97.7	-	55.9	.	-	-	98.0	-
Cc1ccc(-c2cc(-c3ccccc3)cc(-c3ccccc3)[n+]2-c2ccccc2C(=O)O)cc1	-	-	-	-	-	-	.	.
Cc1ccc(C)c(NP(=O)(Oc2ccccc2)Oc2ccccc2)c1	57.9	-	-	-	-	-	71.8	68.1
C[C@@H]1O[C@@H](O[C@@H]2C=C3CC[C@@H]4C(CC[C@]5(C)[C@@H](c6ccc(=O)oc6)CC[C@]45O)[C@@]3(C)CC2)[C@H](O)[C@H](O)[C@H]1O (some centres undefined)	86.9	-	.	-	107.5	-	69.7	-
C=C(C=O)CC1CC(O)[C@]2(C)OC3CC4OC5C[C@]6(C)O[C@]7(C)CCC8OC9C[C@]%10(C)OC%11C(C)=CC(=O)OC%11CC%10OC9C[C@@H](C)C8OC7CC6O[C@]5(C)CC5OC5C4OC3CC2O1 (some centres undefined)	98.9	-	-	100.6	-	-	100.0	-
C[C@]12CC[C@H](O)CC1=CCC1C2CC[C@]2(C)C(=O)[C@H](Br)CC12 (some centres undefined)	50	-	.	-	-	-	-	.
O=C1CN=C(c2ccc[nH]2)c2cc(Cl)ccc2N1	64.6	-	-	-	-	-	68.1	52.9
C[C@@H]1O[C@@H](O[C@H]2C[C@@H](O)[C@]3(CO)[C@H]4[C@H](O)C[C@]5(C)[C@@H](C6COC(=O)C6)CC[C@]5(O)[C@@H]4CC[C@]3(O)C2)[C@H](O)[C@H](O)[C@H]1O (some centres undefined)	58	-	-	-	82	-	67	-
O=c1cccc2n1C[C@H]1C[C@@H]2CN2CCCC[C@@H]12	-	-	-	-	-	-	.	.
Brc1ccc2c(c1)C(OC1CN3CCC1CC3)c1ccccc1CS2 (centres undefined)	80.2	-	-	-	-	-	66.8	-
COC(=O)C(C)Oc1cc(C)cc2oc(=O)c3c(c12)CCCC3 (centres undefined)	-	-	-	-	-	-	.	.
